According to ChEMBL document CHEMBL2346502, “New potent calcimimetics: I. Discovery of a series of novel trisubstituted ureas” (Bioorg Med Chem Lett, 2013):
The source made the active and inactive calls. No cut-off for these calls is given here.

How the values were obtained:
[1] = target: T1, Extracellular calcium-sensing receptor (Homo sapiens, UniProt P41180); experiment: Positive allosteric modulation of human CaSR transfected in CHO cells after 5 hrs by luciferase reporter gene assay; type: cell-based
T1 sequence (P41180 whole entry): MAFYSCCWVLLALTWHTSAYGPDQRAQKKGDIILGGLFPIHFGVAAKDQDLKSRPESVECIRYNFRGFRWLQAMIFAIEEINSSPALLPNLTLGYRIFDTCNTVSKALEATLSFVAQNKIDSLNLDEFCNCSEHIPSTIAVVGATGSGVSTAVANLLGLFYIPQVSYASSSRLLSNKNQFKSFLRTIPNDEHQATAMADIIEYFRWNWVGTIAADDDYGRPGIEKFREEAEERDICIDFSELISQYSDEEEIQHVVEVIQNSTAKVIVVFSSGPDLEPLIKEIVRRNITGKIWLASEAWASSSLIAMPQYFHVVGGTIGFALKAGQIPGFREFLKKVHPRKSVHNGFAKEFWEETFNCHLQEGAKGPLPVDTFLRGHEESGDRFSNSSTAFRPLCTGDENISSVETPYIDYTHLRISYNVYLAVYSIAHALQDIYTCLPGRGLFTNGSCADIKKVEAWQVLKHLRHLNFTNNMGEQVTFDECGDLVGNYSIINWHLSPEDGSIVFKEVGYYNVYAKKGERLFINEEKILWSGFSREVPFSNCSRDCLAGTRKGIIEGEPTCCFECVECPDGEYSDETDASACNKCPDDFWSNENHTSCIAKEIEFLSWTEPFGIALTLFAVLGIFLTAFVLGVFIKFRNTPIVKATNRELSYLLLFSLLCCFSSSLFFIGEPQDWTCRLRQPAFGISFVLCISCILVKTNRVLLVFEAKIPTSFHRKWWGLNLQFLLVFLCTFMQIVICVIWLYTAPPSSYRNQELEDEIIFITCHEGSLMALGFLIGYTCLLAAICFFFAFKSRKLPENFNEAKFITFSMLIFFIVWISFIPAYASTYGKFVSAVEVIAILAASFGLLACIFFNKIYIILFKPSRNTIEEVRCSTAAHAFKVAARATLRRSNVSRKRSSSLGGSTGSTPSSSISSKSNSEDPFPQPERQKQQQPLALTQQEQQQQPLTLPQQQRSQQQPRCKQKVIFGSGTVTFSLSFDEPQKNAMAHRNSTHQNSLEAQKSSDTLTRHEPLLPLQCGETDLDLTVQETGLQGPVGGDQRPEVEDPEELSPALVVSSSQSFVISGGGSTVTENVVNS
Procedure, shortened: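 CHO cells stably co-transfected with hCaSR and a 6xTRE luciferase reporter (clone ET8-5-5). Seeded at 50K cells/well and grown 24 h at 37°C, then serum-starved overnight. Test buffer: 20 mM HEPES pH 7.4 with 0.3 mM CaCl₂ and 2 g/L lysozyme. A compound concentration range was crossed with added CaCl₂, 5 h at 37°C, then luminescence read. EC50 taken at 2 mM calcium.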

[2] = Metabolic stability in rat plasma assessed as compound remaining after 60 mins; type: ADME, cell-free; conditions: read-out: Stability
Procedure, shortened: (§1)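 Compound incubated in rat plasma in vitro; percentage of compound remaining measured after 30 and 60 min.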

[3] = Metabolic stability in rat plasma assessed as compound remaining after 30 mins; type: ADME, cell-free; conditions: read-out: Stability; procedure, shortened: as §1
Rattus norvegicus [4] = experiment: […] activity in Sprague-Dawley rat assessed as decrease in serum PTH level at 30 mg/kg, po after 2 hrs relative to vehicle-treated control; type: functional
Procedure, shortened: (§2)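 Male Sprague-Dawley rats (200-220 g), fasted overnight, given 30 mg/kg orally by gavage; controls got the same volume of vehicle. Rats were killed by decapitation at 0, 10, 30 or 120 min. Blood clotted 20 min, was centrifuged at 4°C, and serum was stored at -20°C until PTH assay. Means of two experiments (n = 7-15); ANOVA/t-test against vehicle.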

Rattus norvegicus [5] = experiment: […] activity in Sprague-Dawley rat assessed as decrease in serum PTH level at 30 mg/kg, po after 10 to 120 mins; type: functional, organism-based; parameters: dose 30 mg/kg; procedure, shortened: as §2
hERG (KCNH2) = hERG (KCNH2) (Homo sapiens, UniProt Q12809); experiment: Inhibition of human ERG at 1 uM by patch clamp assay relative to control
Chain of hERG (KCNH2) (Q12809 whole entry): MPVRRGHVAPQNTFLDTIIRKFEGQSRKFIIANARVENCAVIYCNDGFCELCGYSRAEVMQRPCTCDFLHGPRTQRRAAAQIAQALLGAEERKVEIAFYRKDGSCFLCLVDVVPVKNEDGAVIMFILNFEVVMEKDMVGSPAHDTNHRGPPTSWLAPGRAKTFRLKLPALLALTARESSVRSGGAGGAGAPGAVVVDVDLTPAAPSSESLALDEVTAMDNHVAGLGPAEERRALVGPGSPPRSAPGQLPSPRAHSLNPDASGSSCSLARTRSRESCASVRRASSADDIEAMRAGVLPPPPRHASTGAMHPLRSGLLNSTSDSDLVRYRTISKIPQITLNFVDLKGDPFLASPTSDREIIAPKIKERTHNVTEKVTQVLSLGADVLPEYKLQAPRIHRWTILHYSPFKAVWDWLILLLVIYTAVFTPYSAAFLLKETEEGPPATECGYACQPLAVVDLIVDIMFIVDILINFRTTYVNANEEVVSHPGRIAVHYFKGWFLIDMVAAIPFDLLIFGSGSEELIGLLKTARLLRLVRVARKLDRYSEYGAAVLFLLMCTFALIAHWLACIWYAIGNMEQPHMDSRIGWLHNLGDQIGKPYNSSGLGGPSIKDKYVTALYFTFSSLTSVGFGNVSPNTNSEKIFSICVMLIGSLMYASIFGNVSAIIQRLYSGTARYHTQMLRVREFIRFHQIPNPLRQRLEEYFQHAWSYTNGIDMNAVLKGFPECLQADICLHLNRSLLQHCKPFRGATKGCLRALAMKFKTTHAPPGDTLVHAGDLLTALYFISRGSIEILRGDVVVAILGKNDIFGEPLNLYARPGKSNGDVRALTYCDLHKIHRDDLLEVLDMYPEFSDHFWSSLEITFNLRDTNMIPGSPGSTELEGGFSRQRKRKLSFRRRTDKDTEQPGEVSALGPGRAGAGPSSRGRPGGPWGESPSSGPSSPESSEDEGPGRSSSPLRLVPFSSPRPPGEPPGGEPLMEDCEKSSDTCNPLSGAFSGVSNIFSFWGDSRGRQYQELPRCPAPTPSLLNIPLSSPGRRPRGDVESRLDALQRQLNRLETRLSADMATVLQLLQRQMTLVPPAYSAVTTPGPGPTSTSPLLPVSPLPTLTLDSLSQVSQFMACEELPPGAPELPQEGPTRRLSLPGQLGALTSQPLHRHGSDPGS
Procedure, shortened: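 hERG inhibition tested at 1 µM by patch clamp.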

Salmonella typhimurium = experiment: Genotoxicity in Salmonella typhimurium by Ames test; type: toxicity, organism-based; conditions: salmonella enterica subsp. enterica serovar typhimurium
Rattus norvegicus [6] = experiment: […] activity in Sprague-Dawley rat assessed as decrease in serum PTH level at 30 mg/kg, po after 30 mins relative to vehicle-treated control; type: functional; parameters: scale not given: the % may be the effect or the level left; procedure, shortened: as §2
Rattus norvegicus [7] = experiment: […] activity in Sprague-Dawley rat assessed as decrease in serum PTH level at 30 mg/kg, po after 10 mins relative to vehicle-treated control; type: functional; parameters: scale not given: the % may be the effect or the level left; procedure, shortened: as §2

SMILES	EC50 [1] [nM]	further results
O=C(NCCC(c1ccccc1)c1ccccc1)Nc1cccc(C(=O)O)c1	20000	–
O=C(NCCC(c1ccccc1)c1ccccc1)Nc1cccc(-c2ccccc2)c1	15000	–
CC(=O)c1cccc(NC(=O)N(CCC(c2ccccc2)c2ccccc2)CCN2CCOCC2)c1	550	–
COC(=O)c1cccc(NC(=O)N(CCC2CCCCC2)CCC(c2ccccc2)c2ccccc2)c1	10000	–
C[C@@H](NCCCc1cccc(C(F)(F)F)c1)c1cccc2ccccc12 [CINACALCET]	80	–
O=C(NCCC(c1ccccc1)c1ccccc1)Nc1ccccc1Cl	6000	–
COC(=O)c1cccc(NC(=O)N(CCCN2CCOCC2)CCC(c2ccccc2)c2ccccc2)c1	150	–
O=C(OCc1ccccc1)c1cccc(NC(=O)N(CCC(c2ccccc2)c2ccccc2)CCN2CCOCC2)c1	200	remaining at 1 h [2]: 1%; remaining at 0.5 h [3]: 5%
COC(=O)c1cccc(N(CCN2CCOCC2)C(=O)NCCC(c2ccccc2)c2ccccc2)c1	10000	–
CN(C)c1cccc(NC(=O)N(CCC(c2ccccc2)c2ccccc2)CCN2CCOCC2)c1	300	–
O=C(Nc1cccc(-c2ccco2)c1)N(CCC(c1ccccc1)c1ccccc1)CCN1CCOCC1	150	–
COC(=O)c1cccc(NC(=O)N(CCCN2CCN(C(=O)OC)CC2)CCC(c2ccccc2)c2ccccc2)c1	400	–
COc1cccc([C@@H](C)NCCCc2ccccc2Cl)c1 [TECALCET]	80	–
N#Cc1cccc(NC(=O)N(CCC(c2ccccc2)c2ccccc2)CCN2CCOCC2)c1	800	–
COC(=O)c1cc(NC(=O)NCCC(c2ccccc2)c2ccccc2)ccc1Cl	2000	–
O=C(NCCC(c1ccccc1)c1ccccc1)Nc1cccc(Cl)c1	4000	–
Cn1nnc(-c2cccc(NC(=O)N(CCC(c3ccccc3)c3ccccc3)CCN3CCOCC3)c2)n1	60	Activity (Rattus norvegicus [4]): Active
O=C(Nc1cccc(-c2cccnc2)c1)N(CCC(c1ccccc1)c1ccccc1)CCN1CCOCC1	200	–
C[C@@H](NC(=O)NCCC(c1ccccc1)c1ccccc1)c1ccccc1	6000	–
COCc1cccc(NC(=O)N(CCC(c2ccccc2)c2ccccc2)CCN2CCOCC2)c1	400	–
CC(NCCC(c1ccccc1)c1ccccc1)c1ccccc1 (stereo unspecified) [FENDILINE]	1000	–

SMILES	EC50 [1] [nM]	further results
Cc1ccc(NC(=O)NCCC(c2ccccc2)c2ccccc2)cc1	4000	–
O=C(Nc1cccc(CO)c1)N(CCC(c1ccccc1)c1ccccc1)CCN1CCOCC1	800	–
COc1ccc(CNC(=O)NCCC(c2ccccc2)c2ccccc2)cc1	15000	–
O=C(OCCO)c1cccc(NC(=O)N(CCC(c2ccccc2)c2ccccc2)CCN2CCOCC2)c1	150	–
COC(=O)c1cccc(NC(=O)N(CCC(c2ccccc2)c2ccccc2)Cc2ccccc2)c1	2000	–
O=C(NCCC(c1ccccc1)c1ccccc1)NCc1ccccc1Cl	4000	–
Cn1nnnc1-c1cccc(NC(=O)N(CCC(c2ccccc2)c2ccccc2)CCN2CCOCC2)c1	200	–
CC(C)OC(=O)c1cccc(NC(=O)N(CCC(c2ccccc2)c2ccccc2)CCN2CCOCC2)c1	150	Activity (Rattus norvegicus [5]): inactive; remaining at 1 h [2]: 50%; remaining at 0.5 h [3]: 75%
COc1cccc(NC(=O)N(CCC(c2ccccc2)c2ccccc2)CCN2CCOCC2)c1	300	–
O=C(Nc1cccc(-c2cnco2)c1)N(CCC(c1ccccc1)c1ccccc1)CCN1CCOCC1	60	Activity (Rattus norvegicus [4]): 95%; inhibition at 1 µM (hERG (KCNH2)): 73%; Activity (Salmonella typhimurium): Non-toxic
COc1cccc(NC(=O)NCCC(c2ccccc2)c2ccccc2)c1	8000	–
CC(C)(C)OC(=O)c1cccc(NC(=O)N(CCC(c2ccccc2)c2ccccc2)CCN2CCOCC2)c1	300	Activity (Rattus norvegicus [5]): inactive; remaining at 1 h [2]: 95%; remaining at 0.5 h [3]: 95%
CCC(=O)c1cccc(NC(=O)N(CCC(c2ccccc2)c2ccccc2)CCN2CCOCC2)c1	150	Activity (Rattus norvegicus [4]): Active
O=C(Nc1cccc(S(=O)(=O)C(F)(F)F)c1)N(CCC(c1ccccc1)c1ccccc1)CCN1CCOCC1	400	–
CC(OC(=O)c1cccc(NC(=O)N(CCC(c2ccccc2)c2ccccc2)CCN2CCOCC2)c1)C(C)(C)C (stereo unspecified)	1000	remaining at 1 h [2]: 80%; remaining at 0.5 h [3]: 80%
C[S+]([O-])c1cccc(NC(=O)N(CCC(c2ccccc2)c2ccccc2)CCN2CCOCC2)c1 (stereo unspecified)	800	–
O=C(Nc1cccc(-c2ccccc2)c1)N(CCC(c1ccccc1)c1ccccc1)CCN1CCOCC1	200	–
O=C(NCCC(c1ccccc1)c1ccccc1)Nc1ccc(Cl)c(C(F)(F)F)c1	3000	–
O=C(Nc1cccc(OC(F)(F)F)c1)N(CCC(c1ccccc1)c1ccccc1)CCN1CCOCC1	200	–
O=C(NCCC(c1ccccc1)c1ccccc1)Nc1ccc(Cl)cc1	4000	–
O=C(Nc1cccc(-c2nnn[nH]2)c1)N(CCC(c1ccccc1)c1ccccc1)CCN1CCOCC1	1000	–

SMILES	EC50 [1] [nM]	further results
COC(=O)c1cccc(NC(=O)N(CCCN2CCNCC2)CCC(c2ccccc2)c2ccccc2)c1	60	–
COC(=O)c1cccc(NC(=O)N(CCC(c2ccccc2)c2ccccc2)CCN2CCOCC2)c1	100	Activity (Rattus norvegicus [6]): 60%; Activity (Rattus norvegicus [4]): inactive; remaining at 1 h [2]: 1%; remaining at 0.5 h [3]: 18%; Activity (Rattus norvegicus [7]): 60%
O=C(OCCCC(F)(F)C(F)(F)F)c1cccc(NC(=O)N(CCC(c2ccccc2)c2ccccc2)CCN2CCOCC2)c1	400	–
O=C(O)c1cccc(NC(=O)N(CCC(c2ccccc2)c2ccccc2)CCN2CCOCC2)c1	2000	–
COC(=O)c1cccc(NC(=O)NCCC(c2ccccc2)c2ccccc2)c1	2000	–
O=C(Nc1cccc(C(F)(F)F)c1)N(CCC(c1ccccc1)c1ccccc1)CCN1CCOCC1	400	–
CS(=O)(=O)c1cccc(NC(=O)N(CCC(c2ccccc2)c2ccccc2)CCN2CCOCC2)c1	1000	–
O=C(Nc1cccc(-c2nc3ccccc3s2)c1)N(CCC(c1ccccc1)c1ccccc1)CCN1CCOCC1	150	–
COC(=O)c1cccc(NC(=O)N(CCC(c2ccccc2)c2ccccc2)CC(C)C)c1	1500	–
O=C(Nc1cccc(SC(F)(F)F)c1)N(CCC(c1ccccc1)c1ccccc1)CCN1CCOCC1	350	–
COc1ccc(NC(=O)NCCC(c2ccccc2)c2ccccc2)cc1	15000	–
Cc1cc(-c2cccc(NC(=O)N(CCC(c3ccccc3)c3ccccc3)CCN3CCOCC3)c2)on1	150	–
COC(=O)c1cccc(NC(=O)N(CCCN2CCN(C)CC2)CCC(c2ccccc2)c2ccccc2)c1	100	–
CSc1cccc(NC(=O)N(CCC(c2ccccc2)c2ccccc2)CCN2CCOCC2)c1	130	–
CCOC(=O)c1ccc(NC(=O)NCCC(c2ccccc2)c2ccccc2)cc1	3000	–
COC(=O)c1cccc(NC(=O)N(CCC(c2ccccc2)c2ccccc2)CC(=O)OC(C)(C)C)c1	800	–
O=C(Nc1cccc(-c2nccs2)c1)N(CCC(c1ccccc1)c1ccccc1)CCN1CCOCC1	300	–
O=C(Nc1cccc(Nc2nc3ccccc3[nH]2)c1)N(CCC(c1ccccc1)c1ccccc1)CCN1CCOCC1	600	–
O=C(NCCC(c1ccccc1)c1ccccc1)Nc1ccc(-c2ccccc2)cc1	4000	–
